The record followed here is ChEMBL document CHEMBL4814064, “Azetidinimines as a novel series of non-covalent broad-spectrum inhibitors of β-lactamases with submicromolar activities against carbapenemases KPC-2 (class A), NDM-1 (class B) and OXA-48 (class D)” (Eur J Med Chem, 2021).

Experiment [1] is described as follows: Inhibition of NDM-1 (unknown origin) expressed in Escherichia coli BL21 (DE3) incubated for 3 mins by spectrophotometric analysis. On the set-up: species or system Bacteria. An outline of the steps: (§1)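 NDM-1 (1 nM, His-tagged, expressed in E. coli BL21(DE3) with 1 mM IPTG for 3 h at 37 °C, purified, kept with 50 µM ZnSO4). Run in 100 mM phosphate pH 7 with 50 µM ZnSO4, 3 min enzyme–inhibitor preincubation, then 100 µM imipenem. Initial rates at 297 nm over 600 s, 25 °C. Triplicate seven-point IC50 converted to Ki (Cheng–Prusoff); percent inhibition at 10 µM.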

In experiment [2] the test system is Bacteria. Kind of experiment: Inhibition of NDM-1 (unknown origin) expressed in Escherichia coli BL21 (DE3) at 10 uM incubated for 3 mins by spectrophotometric analysis relative to control. An outline of the steps: as §1
The target of experiment [3] is Class A carbapenemase KPC-2 (Escherichia coli, UniProt A8DS27). The experiment in a line: Inhibition of KPC-2 (unknown origin) expressed in Escherichia coli BL21 (DE3) incubated for 3 mins by spectrophotometric analysis. An outline of the steps: (§2)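 Preincubated 3 min with inhibitor in 100 mM phosphate pH 7. Imipenem 100 µM; hydrolysis followed at 297 nm for 600 s at 25 °C. IC50 from seven concentrations in triplicate; Ki by Cheng–Prusoff. Percent inhibition read at 10 µM.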

Experiment [4] relates to Bacteria. Kind of experiment: Inhibition of OXA-48 (unknown origin) expressed in Escherichia coli BL21 (DE3) at 10 uM incubated for 3 mins by spectrophotometric analysis relative to control. A digest of the protocol:
(§3)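 OXA-48 at 5.8 nM (His-tagged, expressed in BL21(DE3), purified in K2SO4 buffers) in 100 mM phosphate pH 7 plus 50 mM NaHCO3. Inhibitor preincubated 3 min; substrate 100 µM imipenem; initial velocities at 297 nm, 600 s, 25 °C. Seven inhibitor concentrations in triplicate give IC50, converted to Ki by Cheng–Prusoff; percent inhibition at 10 µM.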

For experiment [5], the target named is Class A carbapenemase KPC-2 (Escherichia coli) (UniProt A8DS27). Kind of experiment: Inhibition of KPC-2 (unknown origin) expressed in Escherichia coli BL21 (DE3) at 10 uM incubated for 3 mins by spectrophotometric analysis relative to control. A digest of the protocol:
as §2

Experiment [6] in a line: Inhibition of OXA-48 (unknown origin) expressed in Escherichia coli BL21 (DE3) incubated for 3 mins by spectrophotometric analysis. On the set-up: species or system Bacteria. An outline of the steps: as §3

Regarding `COc1ccc(N2/C(=N/c3ccccc3)C[C@@H]2c2ccccc2)cc1`, in experiment [1], the IC50 (commonly the concentration needed to halve the response being measured) is < 5000 nM. The inhibition (commonly the relative decrease from the control value, in per cent) with Bacteria [2] came to 95%.

Turning to `COc1ccc(N2/C(=N/c3ccccc3)C[C@H]2c2ccccc2)cc1`, the IC50 in experiment [1] is < 5000 nM. The inhibition in the experiment with Bacteria [2] was found to be 95%.

Regarding `COc1ccc(N2/C(=N/c3ccc(Cl)cc3)CC2c2ccc(Cl)cc2)cc1` (racemic), the Ki (commonly a dissociation constant, usually derived from enzyme kinetics or from competition with a known ligand) in experiment [1] (read-out: Ki) was determined as 240 nM; in experiment [3] (read-out: Ki), 1930 nM. In addition, the inhibition is > 50% in the experiment with Bacteria [2], 27% in the experiment on Bacteria [4] and > 50% in experiment [5].

Take `OCc1ccc(N2/C(=N/c3ccc(I)cc3)CC2c2ccc(Cl)cc2Cl)cc1` (racemic): the Ki in experiment [1] (read-out: Ki) was 1300 nM; in experiment [6], “Not Active”; in experiment [3] (read-out: Ki), 3890 nM. In addition, the inhibition (in the experiment with Bacteria [2]; in experiment [5]) was > 50% in each case.

On to `COc1cccc(N2/C(=N/c3ccccc3)CC2c2ccccc2)c1` (racemic), for which the Ki in experiment [1] (read-out: Ki) is 650 nM; in experiment [3] (read-out: Ki), 3600 nM. For the same compound, the inhibition is > 50% in the experiment with Bacteria [2], 28% in the experiment on Bacteria [4] and > 50% in experiment [5].

Regarding `Ic1ccc(N2/C(=N/c3ccccc3)CC2c2ccccc2)cc1` (racemic), the inhibitory constant (Ki) in experiment [1] (read-out: Ki) came out at 1900 nM. Also, in the experiment on Bacteria [2], the inhibition was > 50%.

For the compound `c1ccc(/N=C2\CC(c3ccccc3)N2c2ccc3c(c2)OCCO3)cc1` (racemic), the Ki worked out at 730 nM in experiment [1] (read-out: Ki) and 3600 nM in experiment [3] (read-out: Ki). The inhibition in the experiment with Bacteria [2] was > 50%; in the experiment with Bacteria [4], 37%; in experiment [5] it was > 50%.

Take `c1ccc(/N=C2\CC(c3ccccc3)N2c2ccc3c(c2)OCO3)cc1` (racemic): the Ki in experiment [1] (read-out: Ki) was 2390 nM; in experiment [6] it was “Not Active”; in experiment [3], “Not Active”. Also, the inhibition with Bacteria [2] is > 50%.

For `COc1ccc(/N=C2\CC(c3ccc(Cl)cc3)N2c2ccc(OC)cc2)cc1` (racemic), the Ki in experiment [1] (read-out: Ki) was 860 nM; in experiment [3], “Not Active”. For the same compound, the inhibition was > 50% in the experiment on Bacteria [2] and 31% in the experiment with Bacteria [4].

Regarding `COc1cc(N2/C(=N/c3ccccc3)CC2c2ccccc2)cc(OC)c1OC` (racemic), the Ki result in experiment [1], in experiment [6] and in experiment [3] was “Not Active” each time.

Consider `O=C(O)c1ccc(N2/C(=N/c3ccc(I)cc3)CC2c2ccc(Cl)cc2Cl)cc1` (racemic), for which the figures for the Ki in experiment [1] (read-out: Ki), in experiment [6] and in experiment [3] (read-out: Ki) were 35 nM, “Not Active” and 4150 nM, respectively. For the same compound, the inhibition (with Bacteria [2]; in experiment [5]) was > 50% in each case.

`COc1ccc(N2/C(=N/c3ccc(C(F)(F)F)cc3)CC2c2ccc(Cl)cc2Cl)cc1` (racemic): the Ki in experiment [1] (read-out: Ki) amounted to 370 nM; in experiment [6] (read-out: Ki), 640 nM; in experiment [3] (read-out: Ki), 6040 nM. Also, the inhibition (in the experiment with Bacteria [2]; in the experiment with Bacteria [4]; in experiment [5]) was > 50% throughout.

On to `COc1ccc(N2/C(=N/c3ccccc3)CC2c2ccc(F)cc2)cc1` (racemic), for which the Ki entry in experiment [1] and in experiment [3] was “Not Active” throughout.

In the case of `Oc1ccc(N2/C(=N/c3ccccc3)CC2c2ccccc2)cc1` (racemic), in experiment [1] (read-out: Ki), the Ki is 360 nM. Further, the inhibition in the experiment on Bacteria [2] was > 50%; in the experiment on Bacteria [4], 26%; in experiment [5], 45%.

With `COc1ccc(N2/C(=N/c3ccc(Br)cc3)CC2c2ccc(Cl)cc2)cc1` (racemic), the Ki in experiment [1] (read-out: Ki) came out at 300 nM; in experiment [6] (read-out: Ki), 840 nM; in experiment [3] (read-out: Ki), 1550 nM. Moreover, the inhibition (in the experiment with Bacteria [2]; in the experiment with Bacteria [4]; in experiment [5]) was > 50% in each case.

For the compound `COc1ccc(N2/C(=N/c3ccccc3)CC2c2ccccc2)cc1` (racemic), the Ki in experiment [1] (read-out: Ki) was 1000 nM; in experiment [6], “Not Active”; in experiment [3] (read-out: Ki), 3600 nM. Also, the inhibition with Bacteria [2] was 90%; in experiment [5], > 50%.

Regarding `COc1ccc(N2/C(=N/c3ccc(I)cc3)CC2c2cc(Cl)cc(Cl)c2)cc1` (racemic), the Ki in experiment [1] (read-out: Ki) came out at 2040 nM; in experiment [6] (read-out: Ki), 530 nM. Also, the inhibition in the experiment with Bacteria [2] was > 50%; in the experiment with Bacteria [4], > 50%; in experiment [5] it was 42%.

`CSc1ccc(N2/C(=N/c3ccccc3)CC2c2ccccc2)cc1` (racemic): the figures for the Ki in experiment [1] (read-out: Ki) and in experiment [6] were < 500 nM and “Not Active”, respectively. In addition, the inhibition was > 50% in the experiment with Bacteria [2] and 50% in experiment [5].

As for `CCOc1ccc(N2/C(=N/c3ccc(Cl)cc3)CC2c2ccc3ccccc3c2)cc1` (racemic), the Ki in experiment [1] (read-out: Ki) was 270 nM; in experiment [3] (read-out: Ki), 1960 nM. Also, the values for the inhibition (in the experiment on Bacteria [2]; in the experiment with Bacteria [4]; in experiment [5]) were > 50%, 30% and > 50%, respectively.

With `COc1ccc(N2/C(=N/c3ccccc3)CC2c2ccc3ccccc3c2)cc1` (racemic), the values for the Ki in experiment [1] (read-out: Ki), in experiment [6] (read-out: Ki) and in experiment [3] (read-out: Ki) were 1000 nM, 1300 nM and 2200 nM, respectively. The inhibition (in the experiment with Bacteria [2]; in the experiment with Bacteria [4]; in experiment [5]) was > 50% in each case.

On to `CCOc1ccc(N2/C(=N/c3ccccc3)CC2c2ccccc2)cc1` (racemic), for which the Ki in experiment [1] (read-out: Ki) came to 1000 nM; in experiment [3] (read-out: Ki), 1400 nM. Also, the inhibition with Bacteria [2] was > 50%; with Bacteria [4], 45%; in experiment [5], > 50%.

`CCOc1ccc(N2/C(=N/c3ccccc3)CC2c2ccc3ccccc3c2)cc1` (racemic): the Ki in experiment [1] (read-out: Ki) is 2400 nM. Further, in the experiment with Bacteria [2], the inhibition is > 50%.

Regarding `c1ccc(/N=C2\CC(c3ccccc3)N2c2ccccc2)cc1` (racemic), the Ki is 4620 nM in experiment [1] (read-out: Ki), 800 nM in experiment [6] (read-out: Ki) and 2410 nM in experiment [3] (read-out: Ki). In addition, the inhibition (with Bacteria [2]; with Bacteria [4]; in experiment [5]) was > 50% throughout.

Regarding `COc1ccc(N2/C(=N/c3ccc(C(F)(F)F)cc3)CC2c2ccc(Cl)cc2)cc1` (racemic), the Ki in experiment [1] (read-out: Ki) was found to be 320 nM; in experiment [3] (read-out: Ki), 2360 nM. In addition, the figures for the inhibition (in the experiment on Bacteria [2]; with Bacteria [4]; in experiment [5]) were > 50%, 32% and > 50%, respectively.

Regarding `c1ccc(COc2ccc(N3/C(=N/c4ccccc4)CC3c3ccccc3)cc2)cc1` (racemic), the figures for the Ki in experiment [1] (read-out: Ki) and in experiment [3] (read-out: Ki) were 200 nM and 1150 nM, respectively. Further, the results for the inhibition (with Bacteria [2]; in the experiment with Bacteria [4]; in experiment [5]) were > 50%, 31% and > 50%, respectively.

As to `COc1ccc(C2C/C(=N\c3ccccc3)N2c2ccc(OC)cc2)cc1` (racemic), the Ki is 2400 nM in experiment [1] (read-out: Ki), “Not Active” in experiment [6] and “Not Active” in experiment [3]. The inhibition in the experiment on Bacteria [2] is > 50%.

As to `COc1ccc(N2/C(=N/c3ccccc3)CC2c2cc(Cl)cc(Cl)c2)cc1` (racemic), the figures for the Ki in experiment [1] (read-out: Ki) and in experiment [3] (read-out: Ki) were 1000 nM and 1400 nM, respectively. In addition, the inhibition was > 50% with Bacteria [2], 20% with Bacteria [4] and > 50% in experiment [5].

With `COc1ccc(N2/C(=N/c3ccccc3)CC2c2cccnc2)cc1` (racemic), the Ki entry in experiment [1], in experiment [6] and in experiment [3] was “Not Active” in each case.

Consider `COc1ccc(N2/C(=N/c3ccc(Br)cc3)CC2c2ccc(Cl)cc2Cl)cc1` (racemic), for which, in experiment [1] (read-out: Ki), the Ki was 580 nM. Further, the inhibition with Bacteria [2] is > 50%; in the experiment with Bacteria [4], 46%; in experiment [5] it was 30%.

In the case of `COc1ccc(N2/C(=N/c3ccccc3)CC2c2ccccc2)cc1OC` (racemic), the Ki is 2400 nM in experiment [1] (read-out: Ki), “Not Active” in experiment [6] and “Not Active” in experiment [3]. The inhibition with Bacteria [2] was > 50%.

For the compound `COc1ccc(N2/C(=N/c3ccccc3)CC2c2ccc(Cl)cc2)cc1` (racemic), the Ki in experiment [1] (read-out: Ki) is 1000 nM; in experiment [6], “Not Active”; in experiment [3] it was “Not Active”. Moreover, the inhibition in the experiment with Bacteria [2] was > 50%.

Consider `COc1ccc(N2/C(=N/c3ccc(I)cc3)CC2c2ccc(Cl)cc2)cc1` (racemic), for which the Ki in experiment [1] (read-out: Ki) turned out to be 330 nM; in experiment [6] (read-out: Ki), 830 nM; in experiment [3] (read-out: Ki) it was 1770 nM. Also, the inhibition (in the experiment on Bacteria [2]; in the experiment on Bacteria [4]; in experiment [5]) was > 50% throughout.

With `COc1ccc(N2/C(=N/c3ccc(Cl)cc3)CC2c2ccc3ccccc3c2)cc1` (racemic), the Ki in experiment [1] (read-out: Ki) was 730 nM; in experiment [3] (read-out: Ki), 3940 nM. The inhibition was > 50% in the experiment with Bacteria [2], 18% with Bacteria [4] and > 50% in experiment [5].

Take `COc1ccc(N2/C(=N/c3ccccc3)CC2c2ccc(I)cc2)cc1` (racemic): the Ki in experiment [1] (read-out: Ki) is 490 nM; in experiment [3] (read-out: Ki), 730 nM. In addition, the inhibition is > 50% in the experiment on Bacteria [2], 33% in the experiment on Bacteria [4] and > 50% in experiment [5].
